# Results: ChEMBL document CHEMBL4689842, “EUbOPEN Chemogenomics Library wave 1” (2021)
# Values joined by “and” are separate entries in the source; they are usually repeats but may differ in a detail not shown here. Equal values may be shown once.
# Columns and labels:
# Assay type in all cases: toxicity, cell-based
# Fibroblast [1] = experiment: Multiplex assay against human fibroblast
# Summary of the method: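 Phenotypes for tubulin, mitochondrial mass and membrane permeability are expressed as per cents of healthy-nucleus cells. Cells were stained live at seeding with Hoechst33342, BioTracker Green Microtubule Cytoskeleton Dye, MitoTracker Red and Annexin V Alexa Fluor 680, then imaged after compound addition on a CQ1 microscope at 37°C and 5% CO2. Machine-learning gating in CellPathfinder separated Hoechst high-intensity objects from normal cells, divided normal cells by nuclear state (healthy, pyknosed, fragmented) and divided pyknosed cells into mitotic or apoptotic.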
# U2OS = experiment: Incucyte cell viability with U2OS; conditions: human, 10 µM, compound concentration 10 uM; note: filed as whole numbers so only -1 and 0 and 1 occur
# HEK-293T = experiment: Incucyte cell viability with HEK293T; conditions: human, 10 µM, compound concentration 10 uM; note: filed as whole numbers so only -1 and 0 and 1 occur
# Fibroblast [2] = experiment: Incucyte cell viability with human fibroblast; conditions: 10 µM, compound concentration 10 uM; note: filed as whole numbers so only -1 and 0 and 1 occur
# [3] = 12 h, 1 µM, compound concentration 1 uM, replicate 1
# [4] = 12 h, 1 µM, compound concentration 1 uM, replicate 2
# [5] = 12 h, 10 µM, compound concentration 10 uM, replicate 1
# [6] = 12 h, 10 µM, compound concentration 10 uM, replicate 2
# [7] = 24 h, 1 µM, compound concentration 1 uM, replicate 1
# [8] = 24 h, 1 µM, compound concentration 1 uM, replicate 2
# [9] = 24 h, 10 µM, compound concentration 10 uM, replicate 1
# [10] = 24 h, 10 µM, compound concentration 10 uM, replicate 2
# [11] = 48 h, 10 µM, compound concentration 10 uM, replicate 1
# [12] = 48 h, 10 µM, compound concentration 10 uM, replicate 2
# [13] = 6 h, replicate number 1, timepoint 6 hours
# [14] = 12 h, replicate number 1, timepoint 12 hours
# [15] = 18 h, replicate number 1, timepoint 18 hours
# [16] = 24 h, replicate number 1, timepoint 24 hours
# [17] = 0 h, replicate number 1, timepoint 0 hours
smiles,measurement,setting,value
Cc1c(Nc2ccc(S(=O)(=O)N3CCN(C)CC3)cc2F)nc2ccc(-c3cnn(C4CC4)c3)cn2c1=O,Population Apoptotic (%),Fibroblast [1]; [3],66%
same,Population Fragmented Nuclei (%),Fibroblast [1]; [3],29%
same,Population Healthy Nuclei (%),Fibroblast [1]; [3],57%
same,Population Hoechst High Intensity Objects (%),Fibroblast [1]; [3],11%
same,Population Membrane Permeable-Phenotype (%),Fibroblast [1]; [3],9%
same,Population Mitochondria Different-Phenotype (%),Fibroblast [1]; [3],4%
same,Population Mitotic Cells (%),Fibroblast [1]; [3],33%
same,Population Normal (%),Fibroblast [1]; [3],88%
same,Population Pyknosed Nuclei (%),Fibroblast [1]; [3],12%
same,Population Tubulin-Different-Phenotype (%),Fibroblast [1]; [3],4%
same,Total Cell Count,Fibroblast [1]; [3],222
same,Population Apoptotic (%),Fibroblast [1]; [4],50%
same,Population Fragmented Nuclei (%),Fibroblast [1]; [4],49%
same,Population Healthy Nuclei (%),Fibroblast [1]; [4],40%
same,Population Hoechst High Intensity Objects (%),Fibroblast [1]; [4],24%
same,Population Membrane Permeable-Phenotype (%),Fibroblast [1]; [4],0%
same,Population Mitochondria Different-Phenotype (%),Fibroblast [1]; [4],0%
same,Population Mitotic Cells (%),Fibroblast [1]; [4],50%
same,Population Normal (%),Fibroblast [1]; [4],75%
same,Population Pyknosed Nuclei (%),Fibroblast [1]; [4],10%
same,Population Tubulin-Different-Phenotype (%),Fibroblast [1]; [4],0%
same,Total Cell Count,Fibroblast [1]; [4],73
same,Population Apoptotic (%),Fibroblast [1]; [5],67% and 50%
same,Population Fragmented Nuclei (%),Fibroblast [1]; [5],32% and 29%
same,Population Healthy Nuclei (%),Fibroblast [1]; [5],39% and 54%
same,Population Hoechst High Intensity Objects (%),Fibroblast [1]; [5],45% and 41%
same,Population Membrane Permeable-Phenotype (%),Fibroblast [1]; [5],19% and 13%
same,Population Mitochondria Different-Phenotype (%),Fibroblast [1]; [5],3% and 4%
same,Population Mitotic Cells (%),Fibroblast [1]; [5],32% and 50%
same,Population Normal (%),Fibroblast [1]; [5],54% and 58%
same,Population Pyknosed Nuclei (%),Fibroblast [1]; [5],27% and 16%
same,Population Tubulin-Different-Phenotype (%),Fibroblast [1]; [5],30% and 20%
same,Total Cell Count,Fibroblast [1]; [5],373 and 542
same,Population Apoptotic (%),Fibroblast [1]; [6],78% and 64%
same,Population Fragmented Nuclei (%),Fibroblast [1]; [6],34% and 56%
same,Population Healthy Nuclei (%),Fibroblast [1]; [6],42%
same,Population Hoechst High Intensity Objects (%),Fibroblast [1]; [6],79% and 58%
same,Population Membrane Permeable-Phenotype (%),Fibroblast [1]; [6],11% and 8%
same,Population Mitotic Cells (%),Fibroblast [1]; [6],21% and 35%
same,Population Normal (%),Fibroblast [1]; [6],20% and 41%
same,Population Tubulin-Different-Phenotype (%),Fibroblast [1]; [6],6% and 8%
same,Population Apoptotic (%),Fibroblast [1]; [7],85%
same,Population Fragmented Nuclei (%),Fibroblast [1]; [7],26%
same,Population Healthy Nuclei (%),Fibroblast [1]; [7],60%
same,Population Hoechst High Intensity Objects (%),Fibroblast [1]; [7],12%
same,Population Membrane Permeable-Phenotype (%),Fibroblast [1]; [7],5%
same,Population Mitochondria Different-Phenotype (%),Fibroblast [1]; [7],2%
same,Population Mitotic Cells (%),Fibroblast [1]; [7],14%
same,Population Normal (%),Fibroblast [1]; [7],87%
same,Population Pyknosed Nuclei (%),Fibroblast [1]; [7],13%
same,Population Tubulin-Different-Phenotype (%),Fibroblast [1]; [7],4%
same,Total Cell Count,Fibroblast [1]; [7],230
same,Population Apoptotic (%),Fibroblast [1]; [8],80%
same,Population Fragmented Nuclei (%),Fibroblast [1]; [8],58%
same,Population Healthy Nuclei (%),Fibroblast [1]; [8],34%
same,Population Hoechst High Intensity Objects (%),Fibroblast [1]; [8],20%
same,Population Membrane Permeable-Phenotype (%),Fibroblast [1]; [8],8%
same,Population Mitochondria Different-Phenotype (%),Fibroblast [1]; [8],12%
same,Population Mitotic Cells (%),Fibroblast [1]; [8],20%
same,Population Normal (%),Fibroblast [1]; [8],79%
same,Population Pyknosed Nuclei (%),Fibroblast [1]; [8],6%
same,Population Tubulin-Different-Phenotype (%),Fibroblast [1]; [8],8%
same,Total Cell Count,Fibroblast [1]; [8],91
same,Population Apoptotic (%),Fibroblast [1]; [9],46% and 54%
same,Population Fragmented Nuclei (%),Fibroblast [1]; [9],40% and 29%
same,Population Healthy Nuclei (%),Fibroblast [1]; [9],46% and 57%
same,Population Hoechst High Intensity Objects (%),Fibroblast [1]; [9],42% and 34%
same,Population Membrane Permeable-Phenotype (%),Fibroblast [1]; [9],21%
same,Population Mitotic Cells (%),Fibroblast [1]; [9],53% and 45%
same,Population Normal (%),Fibroblast [1]; [9],57% and 65%
same,Population Pyknosed Nuclei (%),Fibroblast [1]; [9],13%
same,Population Tubulin-Different-Phenotype (%),Fibroblast [1]; [9],37% and 21%
same,Total Cell Count,Fibroblast [1]; [9],395 and 524
same,Population Apoptotic (%),Fibroblast [1]; [10],60% and 68%
same,Population Fragmented Nuclei (%),Fibroblast [1]; [10],58% and 33%
same,Population Healthy Nuclei (%),Fibroblast [1]; [10],37% and 44%
same,Population Hoechst High Intensity Objects (%),Fibroblast [1]; [10],58% and 77%
same,Population Membrane Permeable-Phenotype (%),Fibroblast [1]; [10],13% and 9%
same,Population Mitochondria Different-Phenotype (%),Fibroblast [1]; [10],23% and 0%
same,Population Mitotic Cells (%),Fibroblast [1]; [10],40% and 31%
same,Population Normal (%),Fibroblast [1]; [10],41% and 22%
same,Population Apoptotic (%),Fibroblast [1]; [11],57%
same,Population Fragmented Nuclei (%),Fibroblast [1]; [11],39%
same,Population Healthy Nuclei (%),Fibroblast [1]; [11],47%
same,Population Hoechst High Intensity Objects (%),Fibroblast [1]; [11],43%
same,Population Membrane Permeable-Phenotype (%),Fibroblast [1]; [11],14%
same,Population Mitochondria Different-Phenotype (%),Fibroblast [1]; [11],1%
same,Population Mitotic Cells (%),Fibroblast [1]; [11],42%
same,Population Normal (%),Fibroblast [1]; [11],56%
same,Population Pyknosed Nuclei (%),Fibroblast [1]; [11],13%
same,Population Tubulin-Different-Phenotype (%),Fibroblast [1]; [11],31%
same,Total Cell Count,Fibroblast [1]; [11],344
same,Population Apoptotic (%),Fibroblast [1]; [12],60%
same,Population Healthy Nuclei (%),Fibroblast [1]; [12],57%
same,Population Hoechst High Intensity Objects (%),Fibroblast [1]; [12],19%
same,Population Membrane Permeable-Phenotype (%),Fibroblast [1]; [12],16%
same,Population Mitotic Cells (%),Fibroblast [1]; [12],40%
same,Population Normal (%),Fibroblast [1]; [12],80%
same,Population Pyknosed Nuclei (%),Fibroblast [1]; [12],3%
same,Population Tubulin-Different-Phenotype (%),Fibroblast [1]; [12],24%
same,Total Cell Count,Fibroblast [1]; [12],159
same,Growth Rate,"U2OS; 0 h, replicate number 2, timepoint 0 hours",0
same,Growth Rate,U2OS; [13],1
same,Growth Rate,U2OS; [14],0
same,Growth Rate,U2OS; [15],0
same,Growth Rate,"U2OS; 18 h, replicate number 2, timepoint 18 hours",1
same,Growth Rate,U2OS; [16],0
same,Growth Rate,"U2OS; 24 h, replicate number 2, timepoint 24 hours",1
same,Growth Rate,HEK-293T; [17],1
same,Growth Rate,HEK-293T; [13],0
same,Growth Rate,"HEK-293T; 12 h, replicate number 2, timepoint 12 hours",1
same,Growth Rate,HEK-293T; [15],1
same,Growth Rate,HEK-293T; [16],1
same,Growth Rate,Fibroblast [2]; [17],0
same,Growth Rate,Fibroblast [2]; [14],1
same,Growth Rate,Fibroblast [2]; [15],1
same,Growth Rate,Fibroblast [2]; [16],1
